# Test results: ChEMBL document CHEMBL5108074 (J Med Chem, 2022)
# Experiments:
# Tryptase = Tryptase (Homo sapiens, UniProt Q9BZJ3+Q15661+Q9NRR2); experiment: Inhibition of human tryptase preincubated for 5 mins followed by substrate addition by fluorometer analysis; format: protein assay
# Method in brief: (§1)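 Human proteases, typically purified from plasma, preincubated with compound for 5 min. A protease-specific fluorogenic substrate was then added and cleavage followed kinetically on a fluorometer. IC50 from a four-parameter logistic fit to the normalized rate of fluorescence increase.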
# Prothrombin = Prothrombin (Homo sapiens, UniProt P00734); experiment: Inhibition of human thrombin preincubated for 5 mins followed by substrate addition by fluorometer analysis
# Method in brief: (§2)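 Each protease (commercial, typically purified from human plasma) was preincubated with inhibitor for 5 min, then a fluorogenic substrate specific to that enzyme was added. Cleavage was followed kinetically by fluorometry. IC50 came from a four-parameter logistic fit to the normalized rate of fluorescence increase.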
# [1] = Thermodynamic solubility of the compound in FaSSIF at 1 mg/ml at pH 6.5 using crystalline form of sample measured after 4 hrs; format: physicochemical; settings: simulated gi fluid, pH 6.5, 4 h
# Method in brief: (§3)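 Compound (nominal 1 or 100 mg/mL as free base) added to biorelevant medium preheated to 37 °C: FaSSGF at pH 1.6 or FaSSIF at pH 6.5. Vortexed, then shaken 4 h at 37 °C (~500 rpm). Centrifuged at 15000g for 10 min at 37 °C. Supernatant diluted and quantified against calibration standards. Crystalline material used where stated.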
# [2] = Volume of distribution at steady state in Beagle dog at 1 mg/kg, po and 1 mg/kg, iv measured upto 24 hrs by LC-MS analysis; format: ADME, organism-based, Canis lupus familiaris; settings: in vivo
# [3] = molecular target: Voltage-gated inwardly rectifying potassium channel KCNH2 (Homo sapiens, UniProt Q12809); experiment: Inhibition of hERG expressed in CHO cells by whole cell patch clamp assay; format: toxicity, cell-based
# Method in brief: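 hERG K+ current recorded by automated whole-cell patch clamp in CHO cells stably expressing hERG. Concentrations tested up to a maximum of 33 μM.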
# [4] = Clearance in Beagle dog assessed as liver blood flow at 1 mg/kg, iv measured upto 24 hrs by LC-MS analysis; format: ADME, organism-based, Canis lupus familiaris; settings: in vivo
# [5] = Oral bioavailability in Beagle dog at 1 mg/kg measured upto 24 hrs by LC-MS analysis; format: ADME, organism-based, Canis lupus familiaris; settings: in vivo
# Cathepsin G = Cathepsin G (Homo sapiens, UniProt P08311); experiment: Inhibition of human Cathepsin G preincubated for 5 mins followed by substrate addition by fluorometer analysis; method in brief: as §2
# [6] = Clearance in Sprague-Dawley rat assessed as liver blood flow at 1 mg/kg, iv measured upto 24 hrs by LC-MS analysis; format: ADME, organism-based; settings: in vivo
# Method in brief: (§4)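 Male Sprague-Dawley rats, two per route, single dose. IV: 1 mg/kg given as 1 mL/kg of a nominal 1 mg/mL formulation in vehicle. PO: 10 mg/kg given as 5 mL/kg of a 2 mg/mL formulation. PK parameters from noncompartmental analysis. Clearance expressed relative to rat liver blood flow of 80 mL/min/kg.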
# Cytochrome P450 2C8 = Cytochrome P450 2C8 (Homo sapiens, UniProt P10632); experiment: Inhibition of CYP2C8 in human liver microsomes assessed as reduction in 6 alpha-hydroxypaclitaxel metabolite formation incubated for 30 mins in presence of NADPH by LC-MS/MS analysis; format: ADME, Microsome
# [7] = Oral bioavailability in Sprague-Dawley rat at 10 mg/kg measured upto 24 hrs by LC-MS analysis; format: ADME, organism-based; settings: in vivo; method in brief: as §4
# Cytochrome P450 2B6 = Cytochrome P450 2B6 (Homo sapiens, UniProt P20813); experiment: Inhibition of CYP2B6 in human liver microsomes assessed as reduction in hydroxybupropion metabolite formation incubated for 30 mins in presence of NADPH by LC-MS/MS analysis; format: ADME, Microsome
# Cytochrome P450 3A4 [8] = molecular target: T1, Cytochrome P450 3A4 (Homo sapiens, UniProt P08684); experiment: Inhibition of CYP3A4 in human liver microsomes assessed as reduction in 6beta-hydroxytestosterone metabolite formation using testosterone as substrate incubated for 30 mins in presence of NADPH by LC-MS/MS analysis; format: ADME, Microsome
# [9] = Apparent permeability of the compound across apical side to basolateral side in human Caco-2 cells incubated for 1 hr by LC-MS/MS analysis; settings: caco-2, 1 h
# Trypsin = Trypsin (Homo sapiens, UniProt P07477+P07478+P35030); experiment: Inhibition of human trypsin preincubated for 5 mins followed by substrate addition by fluorometer analysis; format: protein assay; method in brief: as §1
# [10] = Half life in Beagle dog at 1 mg/kg, po and 1 mg/kg, iv measured upto 24 hrs by LC-MS analysis; format: ADME, organism-based, Canis lupus familiaris; settings: in vivo
# Coagulation factor XII = Coagulation factor XII (Homo sapiens, UniProt P00748); experiment: Inhibition of human factor 12a preincubated for 5 mins followed by substrate addition by fluorometer analysis; method in brief: as §2
# Cytochrome P450 3A4 [11] = molecular target: T1, Cytochrome P450 3A4; experiment: Inhibition of CYP3A4 in human liver microsomes assessed as reduction in 6beta-hydroxymidazolam metabolite formation using midazolam as substrate incubated for 30 mins in presence of NADPH by LC-MS/MS analysis; format: ADME, Microsome
# [12] = Thermodynamic solubility of the compound in FaSSGF at 1 mg/ml at pH 1.6 measured after 4 hrs; format: physicochemical; settings: buffer, pH 1.6, 4 h; method in brief: as §3
# [13] = Thermodynamic solubility of the compound in FaSSIF at 1 mg/ml at pH 6.5 measured after 4 hrs; format: physicochemical; settings: simulated gi fluid, pH 6.5, 4 h; method in brief: as §3
# [14] = Genotoxicity in Salmonella typhimurium by non-GLP bacterial mutagenicity Ames test; format: toxicity; settings: salmonella enterica subsp. enterica serovar typhimurium
# [15] = Clearance in Sprague-Dawley rat blood at 1 mg/kg, iv measured upto 24 hrs by LC-MS analysis; format: ADME, organism-based; settings: whole blood; method in brief: as §4
# [16] = Thermodynamic solubility of the compound in FaSSGF at 100 mg/ml at pH 1.6 measured after 4 hrs; settings: pH 1.6, 4 h
# [17] = Clearance in Beagle dog blood at 1 mg/kg, iv measured upto 24 hrs by LC-MS analysis; format: ADME, organism-based, Canis lupus familiaris; settings: whole blood
# Coagulation factor XI = Coagulation factor XI (Homo sapiens, UniProt P03951); experiment: Inhibition of human factor 11a preincubated for 5 mins followed by substrate addition by fluorometer analysis
# Method in brief: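 Enzyme from the selectivity panel of serine proteases, typically purified from human plasma. The inhibitor was preincubated with the enzyme for 5 min before a protease-specific fluorogenic substrate was added. Substrate cleavage was followed kinetically. IC50 came from a four-parameter logistic fit to the normalized rate of fluorescence increase.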
# Renin = Renin (Homo sapiens, UniProt P00797); experiment: Inhibition of human renin preincubated for 5 mins followed by substrate addition by fluorometer analysis
# Cytochrome P450 2D6 = Cytochrome P450 2D6 (Homo sapiens, UniProt P10635); experiment: Inhibition of CYP2D6 in human liver microsomes assessed as reduction in dextrorphan metabolite formation incubated for 30 mins in presence of NADPH by LC-MS/MS analysis; format: ADME, Microsome
# Cytochrome P450 2C19 = Cytochrome P450 2C19 (Homo sapiens, UniProt P33261); experiment: Inhibition of CYP2C19 in human liver microsomes assessed as reduction in 4-hydroxymephenytoin metabolite formation incubated for 30 mins in presence of NADPH by LC-MS/MS analysis; format: ADME, Microsome
# Sequence of Cytochrome P450 2C19 (P33261 whole entry): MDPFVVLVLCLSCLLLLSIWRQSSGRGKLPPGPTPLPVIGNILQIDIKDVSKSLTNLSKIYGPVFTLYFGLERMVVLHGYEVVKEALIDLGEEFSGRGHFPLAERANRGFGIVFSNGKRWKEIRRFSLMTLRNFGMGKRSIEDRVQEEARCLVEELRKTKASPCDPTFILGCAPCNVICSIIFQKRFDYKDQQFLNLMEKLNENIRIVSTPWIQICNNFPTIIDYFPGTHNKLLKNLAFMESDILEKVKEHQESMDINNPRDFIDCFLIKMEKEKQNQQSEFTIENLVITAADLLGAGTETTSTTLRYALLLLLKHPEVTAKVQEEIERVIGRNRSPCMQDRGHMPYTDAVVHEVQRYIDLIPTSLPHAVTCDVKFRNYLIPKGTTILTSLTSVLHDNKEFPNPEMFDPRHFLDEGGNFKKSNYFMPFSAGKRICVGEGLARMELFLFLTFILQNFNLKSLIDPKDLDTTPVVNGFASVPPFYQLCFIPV
# T1 sequence (P08684 whole entry): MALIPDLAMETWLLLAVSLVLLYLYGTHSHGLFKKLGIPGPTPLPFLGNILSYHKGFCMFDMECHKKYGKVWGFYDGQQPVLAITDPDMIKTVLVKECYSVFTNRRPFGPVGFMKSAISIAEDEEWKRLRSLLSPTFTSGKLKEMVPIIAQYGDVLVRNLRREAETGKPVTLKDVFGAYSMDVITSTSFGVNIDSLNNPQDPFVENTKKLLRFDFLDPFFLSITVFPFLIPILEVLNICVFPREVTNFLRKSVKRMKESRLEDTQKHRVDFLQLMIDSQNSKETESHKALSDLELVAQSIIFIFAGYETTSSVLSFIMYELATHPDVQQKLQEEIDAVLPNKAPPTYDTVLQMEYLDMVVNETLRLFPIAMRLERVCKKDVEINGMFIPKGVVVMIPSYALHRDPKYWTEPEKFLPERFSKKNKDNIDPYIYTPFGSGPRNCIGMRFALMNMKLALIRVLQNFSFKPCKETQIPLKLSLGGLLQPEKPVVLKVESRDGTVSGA
# Sequence of Voltage-gated inwardly rectifying potassium channel KCNH2 (Q12809 whole entry): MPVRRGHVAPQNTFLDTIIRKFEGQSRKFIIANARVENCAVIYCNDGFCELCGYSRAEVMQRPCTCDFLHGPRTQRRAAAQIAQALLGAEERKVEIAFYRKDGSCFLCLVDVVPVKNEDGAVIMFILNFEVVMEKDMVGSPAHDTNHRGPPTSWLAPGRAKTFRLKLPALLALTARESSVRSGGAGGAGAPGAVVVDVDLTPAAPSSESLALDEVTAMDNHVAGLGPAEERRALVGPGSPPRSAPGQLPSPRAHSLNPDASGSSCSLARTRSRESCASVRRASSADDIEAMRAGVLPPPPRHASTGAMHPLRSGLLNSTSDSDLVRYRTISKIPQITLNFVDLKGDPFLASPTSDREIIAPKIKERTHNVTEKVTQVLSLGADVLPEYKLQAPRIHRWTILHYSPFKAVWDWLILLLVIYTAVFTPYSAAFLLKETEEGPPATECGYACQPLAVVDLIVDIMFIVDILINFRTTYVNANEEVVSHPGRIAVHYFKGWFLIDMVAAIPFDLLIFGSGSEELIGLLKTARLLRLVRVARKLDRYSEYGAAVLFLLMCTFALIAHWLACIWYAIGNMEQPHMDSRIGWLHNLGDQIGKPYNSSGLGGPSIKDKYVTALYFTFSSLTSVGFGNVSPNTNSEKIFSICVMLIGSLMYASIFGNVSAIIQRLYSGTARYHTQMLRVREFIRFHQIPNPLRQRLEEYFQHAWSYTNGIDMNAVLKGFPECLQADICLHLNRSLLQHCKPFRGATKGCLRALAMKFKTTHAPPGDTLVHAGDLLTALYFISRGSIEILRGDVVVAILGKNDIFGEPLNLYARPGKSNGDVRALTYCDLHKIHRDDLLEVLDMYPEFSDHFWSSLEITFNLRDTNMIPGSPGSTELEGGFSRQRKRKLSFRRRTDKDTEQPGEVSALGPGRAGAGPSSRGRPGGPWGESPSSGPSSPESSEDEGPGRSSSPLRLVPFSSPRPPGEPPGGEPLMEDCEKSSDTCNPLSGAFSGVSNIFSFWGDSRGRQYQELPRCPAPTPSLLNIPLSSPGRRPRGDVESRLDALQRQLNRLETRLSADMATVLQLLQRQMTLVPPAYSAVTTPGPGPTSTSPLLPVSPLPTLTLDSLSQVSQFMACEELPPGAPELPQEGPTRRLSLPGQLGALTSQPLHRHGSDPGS
# Sequence of Cytochrome P450 2D6 (P10635 whole entry): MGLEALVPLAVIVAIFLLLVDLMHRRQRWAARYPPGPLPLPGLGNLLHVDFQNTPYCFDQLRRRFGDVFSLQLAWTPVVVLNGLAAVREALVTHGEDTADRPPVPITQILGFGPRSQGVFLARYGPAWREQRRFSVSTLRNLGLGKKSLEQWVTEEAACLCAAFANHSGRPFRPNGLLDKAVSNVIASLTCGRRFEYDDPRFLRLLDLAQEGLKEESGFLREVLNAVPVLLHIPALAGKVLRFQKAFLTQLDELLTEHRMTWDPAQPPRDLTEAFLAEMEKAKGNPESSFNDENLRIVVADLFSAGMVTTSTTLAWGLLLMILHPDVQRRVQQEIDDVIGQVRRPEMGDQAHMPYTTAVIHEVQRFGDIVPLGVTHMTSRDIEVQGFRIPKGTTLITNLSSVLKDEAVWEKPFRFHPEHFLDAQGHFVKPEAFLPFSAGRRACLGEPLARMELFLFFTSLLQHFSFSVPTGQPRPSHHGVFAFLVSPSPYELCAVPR
# Sequence of Cathepsin G (P08311 whole entry): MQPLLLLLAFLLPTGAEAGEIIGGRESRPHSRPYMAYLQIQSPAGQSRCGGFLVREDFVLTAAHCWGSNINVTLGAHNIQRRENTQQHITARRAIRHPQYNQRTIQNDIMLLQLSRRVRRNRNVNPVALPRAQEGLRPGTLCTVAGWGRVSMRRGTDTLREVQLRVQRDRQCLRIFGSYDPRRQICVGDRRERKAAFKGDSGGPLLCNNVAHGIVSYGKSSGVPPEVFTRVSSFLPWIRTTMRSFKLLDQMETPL
# Sequence of Cytochrome P450 2B6 (P20813 whole entry): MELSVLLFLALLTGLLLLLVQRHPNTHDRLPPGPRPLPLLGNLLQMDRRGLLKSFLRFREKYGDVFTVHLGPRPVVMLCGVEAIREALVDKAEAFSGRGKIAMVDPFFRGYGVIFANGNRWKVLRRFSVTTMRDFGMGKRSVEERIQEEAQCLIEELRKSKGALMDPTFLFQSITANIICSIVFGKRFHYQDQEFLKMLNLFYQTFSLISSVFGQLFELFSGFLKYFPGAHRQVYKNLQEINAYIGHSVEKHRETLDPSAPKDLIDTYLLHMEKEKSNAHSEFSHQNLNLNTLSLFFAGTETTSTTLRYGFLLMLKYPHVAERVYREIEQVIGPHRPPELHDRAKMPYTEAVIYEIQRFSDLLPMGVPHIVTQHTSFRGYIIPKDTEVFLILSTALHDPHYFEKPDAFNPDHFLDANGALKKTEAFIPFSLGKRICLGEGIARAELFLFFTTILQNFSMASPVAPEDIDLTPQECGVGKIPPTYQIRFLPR
# Sequence of Coagulation factor XII (P00748 20-372 limits assumed): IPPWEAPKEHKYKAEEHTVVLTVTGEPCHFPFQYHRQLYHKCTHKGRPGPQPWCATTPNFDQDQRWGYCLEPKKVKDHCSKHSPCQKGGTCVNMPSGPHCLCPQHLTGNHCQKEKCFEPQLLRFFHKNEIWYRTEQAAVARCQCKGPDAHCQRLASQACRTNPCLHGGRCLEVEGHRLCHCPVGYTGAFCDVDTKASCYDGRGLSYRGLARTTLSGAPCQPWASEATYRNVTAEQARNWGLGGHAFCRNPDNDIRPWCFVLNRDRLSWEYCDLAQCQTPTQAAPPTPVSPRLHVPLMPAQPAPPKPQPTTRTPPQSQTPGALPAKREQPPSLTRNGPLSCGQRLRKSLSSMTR
# Sequence of Coagulation factor XII (P00748 373-615 limits assumed): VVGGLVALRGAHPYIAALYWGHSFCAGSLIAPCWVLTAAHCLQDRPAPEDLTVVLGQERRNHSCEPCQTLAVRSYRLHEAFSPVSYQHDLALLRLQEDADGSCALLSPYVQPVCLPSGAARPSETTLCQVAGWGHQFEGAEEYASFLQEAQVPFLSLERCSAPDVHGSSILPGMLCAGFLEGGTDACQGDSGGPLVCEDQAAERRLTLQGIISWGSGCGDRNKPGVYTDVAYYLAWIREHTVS
# Sequence of Cytochrome P450 2C8 (P10632 whole entry): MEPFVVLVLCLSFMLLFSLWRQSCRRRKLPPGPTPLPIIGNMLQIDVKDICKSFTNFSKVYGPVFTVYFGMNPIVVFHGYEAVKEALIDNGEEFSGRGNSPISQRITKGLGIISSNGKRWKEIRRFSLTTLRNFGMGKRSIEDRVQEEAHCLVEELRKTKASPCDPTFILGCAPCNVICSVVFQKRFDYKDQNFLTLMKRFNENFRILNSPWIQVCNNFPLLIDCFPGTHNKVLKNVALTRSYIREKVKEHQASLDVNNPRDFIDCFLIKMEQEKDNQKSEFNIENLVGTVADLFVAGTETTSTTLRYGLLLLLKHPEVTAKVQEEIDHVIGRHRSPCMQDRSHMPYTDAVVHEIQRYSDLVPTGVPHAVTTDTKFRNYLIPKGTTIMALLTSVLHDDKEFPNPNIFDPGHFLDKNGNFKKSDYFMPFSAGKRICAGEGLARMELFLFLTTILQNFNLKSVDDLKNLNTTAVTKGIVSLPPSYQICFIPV
# Sequence of Renin (P00797 whole entry): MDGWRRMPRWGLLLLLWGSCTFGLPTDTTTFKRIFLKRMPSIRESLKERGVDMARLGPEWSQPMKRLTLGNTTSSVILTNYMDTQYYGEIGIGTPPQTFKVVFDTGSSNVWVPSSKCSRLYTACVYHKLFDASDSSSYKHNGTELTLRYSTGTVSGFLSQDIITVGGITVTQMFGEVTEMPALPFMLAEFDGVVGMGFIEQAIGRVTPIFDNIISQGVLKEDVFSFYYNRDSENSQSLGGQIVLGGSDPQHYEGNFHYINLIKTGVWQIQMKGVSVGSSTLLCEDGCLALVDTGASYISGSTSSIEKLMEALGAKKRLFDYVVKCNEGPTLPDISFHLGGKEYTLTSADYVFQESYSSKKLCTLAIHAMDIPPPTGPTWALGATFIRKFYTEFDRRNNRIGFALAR
structure (smiles),measurement,setting,value
COCc1nn(Cc2ccc(Cn3ccccc3=O)cc2)cc1C(=O)NCc1nccc(OC)c1F [SEBETRALSTAT],IC50,Tryptase,> 10 µM
same,IC50,Prothrombin,> 40 µM
same,Therm_solubility,[1],110 µg/mL
same,Vdss,[2],0.65 L/kg
same,IC50,[3],> 33 µM
same,LBF,[4],33%
same,F,[5],34%
same,IC50,Cathepsin G,> 10 µM
same,LBF,[6],26%
same,IC50,Cytochrome P450 2C8,> 25 µM
same,F,[7],82%
same,IC50,Cytochrome P450 2B6,> 25 µM
same,IC50,Cytochrome P450 3A4 [8],> 25 µM
same,Papp,[9],9 10^-6 cm/s
same,IC50,Trypsin,> 40 µM
same,t1/2,[10],1 h
same,IC50,Coagulation factor XII,> 40 µM
same,IC50,Cytochrome P450 3A4 [11],> 25 µM
same,Therm_solubility,[12],> 1000 µg/mL
same,Therm_solubility,[13],220 µg/mL
same,Activity,[14],Non-Toxic
same,clearance,[15],20.9 mL/min/kg
same,Therm_solubility,[16],11000 µg/mL
same,clearance,[17],10.9 mL/min/kg
same,IC50,Coagulation factor XI,> 40 µM
same,IC50,Renin,> 10 µM
same,IC50,Cytochrome P450 2D6,> 25 µM
same,IC50,Cytochrome P450 2C19,> 25 µM
